This is an account of results in ChEMBL document CHEMBL1141088, “A new pyridazine series of GABAA alpha5 ligands” (J Med Chem, 2005).

Data set [1] has as its target T1, GABA-A receptor; alpha-3/beta-3/gamma-2 (Homo sapiens) (UniProt P18507+P28472+P34903). Kind of data set: Maximum inhibition of GABA EC20 response at GABA-A receptor alpha-3-beta-3-gamma-2,n=3. Type of data set: protein-complex assay. In a few lines: (§1)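 Whole-cell patch clamp of L(tk-) cells stably expressing human α1, α3 or α5 β3γ2s, perfused with bicarbonate saline pH 7.2, CsCl pipette solution pH 7.3. Drugs applied by double-barrelled pipette; GABA in 5 s pulses at 30 s intervals. Modulation measured against a GABA EC20 set for each cell; curves fitted to a Hill equation.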

The nature of data set [2]: Half life of compound determined after iv administration at 1 mg/kg dose as a solution(1 mg/mL) in a PEG 300:H2O(3:1). Type of data set: ADME, organism-based. Details: dose 1 mg/kg, route intravenous. As to conditions: rat, in vivo. The essentials:
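Single rat, cannulated, given 100 units heparin, recovered 48 h, fasted overnight. Dosed 1 mg/kg iv bolus (1 mL/kg) in PEG 300:water 3:1. Serial blood sampled to 6 h and plasma analysed by LC-MS/MS with diazepam internal standard. Cl in mL/min/kg from plasma, T1/2 in hours from 1–3 h data, Vdss in L/kg.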

Data set [3] concerns the target T2, GABA-A receptor; alpha-1/beta-3/gamma-2 (Homo sapiens, UniProt P14867+P18507+P28472).
T2 sequence (P14867 whole entry): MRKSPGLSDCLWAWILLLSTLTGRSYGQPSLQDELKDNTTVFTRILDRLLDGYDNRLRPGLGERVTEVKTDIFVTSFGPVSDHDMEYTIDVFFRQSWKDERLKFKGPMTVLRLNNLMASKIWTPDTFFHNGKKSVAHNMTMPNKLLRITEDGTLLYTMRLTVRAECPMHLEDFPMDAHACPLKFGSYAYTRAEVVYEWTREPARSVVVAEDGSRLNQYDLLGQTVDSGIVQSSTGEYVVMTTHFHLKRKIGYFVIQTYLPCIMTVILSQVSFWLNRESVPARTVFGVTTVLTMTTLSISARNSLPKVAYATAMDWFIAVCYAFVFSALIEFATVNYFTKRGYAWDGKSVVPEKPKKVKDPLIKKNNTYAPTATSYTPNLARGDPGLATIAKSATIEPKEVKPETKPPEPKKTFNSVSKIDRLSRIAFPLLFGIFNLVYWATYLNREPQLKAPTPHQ
T2 sequence (P18507 whole entry): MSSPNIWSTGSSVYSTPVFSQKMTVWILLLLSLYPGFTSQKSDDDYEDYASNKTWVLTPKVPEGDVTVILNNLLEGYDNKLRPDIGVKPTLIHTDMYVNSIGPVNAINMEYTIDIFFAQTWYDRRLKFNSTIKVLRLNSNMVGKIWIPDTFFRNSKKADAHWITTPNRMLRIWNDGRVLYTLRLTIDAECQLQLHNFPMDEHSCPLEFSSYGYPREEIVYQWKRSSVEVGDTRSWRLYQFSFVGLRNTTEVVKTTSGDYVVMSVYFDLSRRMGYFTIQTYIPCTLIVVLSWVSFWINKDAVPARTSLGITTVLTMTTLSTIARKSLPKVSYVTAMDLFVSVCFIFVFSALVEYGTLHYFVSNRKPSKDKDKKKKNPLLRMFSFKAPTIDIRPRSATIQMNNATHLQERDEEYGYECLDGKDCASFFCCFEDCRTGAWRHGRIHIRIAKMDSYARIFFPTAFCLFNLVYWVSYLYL
T2 sequence (P28472 whole entry): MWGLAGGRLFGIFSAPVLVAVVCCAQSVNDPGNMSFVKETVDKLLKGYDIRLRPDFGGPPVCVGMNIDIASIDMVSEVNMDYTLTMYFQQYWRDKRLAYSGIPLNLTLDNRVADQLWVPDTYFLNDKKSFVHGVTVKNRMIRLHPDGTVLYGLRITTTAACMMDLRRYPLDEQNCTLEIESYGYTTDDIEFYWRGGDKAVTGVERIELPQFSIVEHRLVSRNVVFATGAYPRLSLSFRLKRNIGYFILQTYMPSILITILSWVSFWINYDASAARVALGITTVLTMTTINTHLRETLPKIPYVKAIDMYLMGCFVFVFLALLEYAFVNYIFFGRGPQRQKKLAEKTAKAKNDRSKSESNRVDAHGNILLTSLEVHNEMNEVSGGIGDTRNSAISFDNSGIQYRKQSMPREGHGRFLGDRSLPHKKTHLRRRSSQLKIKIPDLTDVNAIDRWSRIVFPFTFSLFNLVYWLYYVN
Nature of the data set: Negative logarithm of effective concentration against GABA-A alpha-1-beta-3-gamma-2 receptor. Type of data set: protein-complex assay. The essentials:
as §1

For data set [4], the target named is T1, GABA-A receptor; alpha-3/beta-3/gamma-2 (Homo sapiens). Kind of data set: Efficacy at GABAA alpha-3-beta-3-gamma-2 receptor expressed in mouse fibroblast L(tk-) cells measured at 300 nM derived from at least three plates/day screened over a minimum of 2 days. Type of data set: functional, cell-based. In a few lines: (§2)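 FRET membrane-potential (VIPR) assay in L(tk-) cells with receptor expression induced 24 h by 1 µM dexamethasone. Dye-loaded 30 min in low-Cl- HEPES buffer pH 7.4: 4 µM CC2-DMPE, 1 µM DiSBAC2(3), 0.5 mM tartrazine. Basal read 8 s, compound at 300 nM, half-maximal GABA 22 s later, 1 Hz reads. Background-subtracted 460/580 nm ratio, normalized to DMCM as -100%.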

Data set [5] has as its target GABA-A receptor; alpha-5/beta-3/gamma-2 (Homo sapiens) (UniProt P18507+P28472+P31644). Kind of data set: Efficacy at GABAA alpha-5-beta-3-gamma-2 receptor expressed in mouse fibroblast L(tk-) cells measured at 300 nM derived from at least three plates/day screened over a minimum of 2 days. Type of data set: functional, cell-based. The essentials:
as §2

In data set [6] the target is T2, GABA-A receptor; alpha-1/beta-3/gamma-2. Kind of data set: Displacement of [3H]-Ro- 15-1788 binding from human recombinant Gamma-aminobutyric acid A receptor alpha-1-beta-3-gamma-2 expressed in mouse fibroblast L(tk-) cells (30 min at 24 degrees C, pH 7.4). Type of data set: cell-based. In a few lines:
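Membranes from L(tk-) cells stably expressing human α1, α3 or α5 β3γ2 in 50 mM Tris pH 7.4. [3H]Ro15-1788 at 1.8 nM final, 30 min at 24 °C. Nonspecific binding set with 10 µM flunitrazepam, total binding in 0.1% DMSO. Filtration, scintillation counting. Ki is mean ± SEM of ≥3 independent determinations.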
On the technique in general: In a radioligand displacement assay an active substance lowers the binding of a labelled ligand.

As a reminder, the half-life is how long it takes for the measured level to halve. A higher half-life goes with slow decline. The EC50 is the concentration at which the effect is half-maximal. A higher EC50 goes with a need for much substance. Usually Ki stands for the dissociation constant of the complex between target and ligand, obtained from inhibition or displacement.

Regarding `N#Cc1cccc(-c2cnnc(-c3ccccc3)c2)c1`, the Maximum inhibition in data set [1] was -16%. The compound further showed a half-life in data set [2] of 36 min. The compound further showed an EC50 in data set [3] of 2.95 nM. The Efficacy in data set [4] is -4; in data set [5], -32. For the same compound, in data set [6], the Ki came to 7 nM.
